Columns and labels:
[1] = target: T1, Adrenergic receptor alpha-1 (Rattus norvegicus, UniProt P15823+P23944+P43140); experiment: Displacement of [3H]prazosin from rat brain cortex adrenergic alpha1 receptor after 30 mins by liquid scintillation counting
T1 sequence (P15823 whole entry): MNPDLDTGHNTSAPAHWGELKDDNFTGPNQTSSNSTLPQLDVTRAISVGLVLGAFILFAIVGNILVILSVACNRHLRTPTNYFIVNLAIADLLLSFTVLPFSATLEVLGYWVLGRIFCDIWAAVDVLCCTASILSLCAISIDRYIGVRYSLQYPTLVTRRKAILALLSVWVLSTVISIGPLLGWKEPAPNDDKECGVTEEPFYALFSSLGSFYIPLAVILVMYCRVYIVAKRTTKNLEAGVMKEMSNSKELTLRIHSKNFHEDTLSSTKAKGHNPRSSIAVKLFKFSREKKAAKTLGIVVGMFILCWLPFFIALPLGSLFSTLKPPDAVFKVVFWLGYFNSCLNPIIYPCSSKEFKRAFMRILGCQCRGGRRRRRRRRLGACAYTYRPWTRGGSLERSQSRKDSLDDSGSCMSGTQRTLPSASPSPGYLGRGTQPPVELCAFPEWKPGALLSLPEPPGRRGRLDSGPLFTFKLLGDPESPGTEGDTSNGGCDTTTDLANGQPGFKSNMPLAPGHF
T1 sequence (P23944 whole entry): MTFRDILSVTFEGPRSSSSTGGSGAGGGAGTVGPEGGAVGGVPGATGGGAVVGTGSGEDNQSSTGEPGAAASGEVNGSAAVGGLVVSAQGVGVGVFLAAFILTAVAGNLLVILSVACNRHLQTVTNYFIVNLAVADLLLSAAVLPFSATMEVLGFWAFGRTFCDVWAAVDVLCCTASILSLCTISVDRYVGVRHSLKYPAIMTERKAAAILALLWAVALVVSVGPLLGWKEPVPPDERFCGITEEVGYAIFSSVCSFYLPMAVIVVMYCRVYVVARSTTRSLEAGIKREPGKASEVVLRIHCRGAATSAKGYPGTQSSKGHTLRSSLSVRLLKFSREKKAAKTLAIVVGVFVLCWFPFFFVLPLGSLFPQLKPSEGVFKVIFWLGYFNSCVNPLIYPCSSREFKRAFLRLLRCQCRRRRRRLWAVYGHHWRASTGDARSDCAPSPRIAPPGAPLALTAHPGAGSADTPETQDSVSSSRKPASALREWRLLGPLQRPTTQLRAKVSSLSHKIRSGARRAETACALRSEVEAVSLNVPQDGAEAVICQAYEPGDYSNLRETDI
T1 sequence (P43140 whole entry): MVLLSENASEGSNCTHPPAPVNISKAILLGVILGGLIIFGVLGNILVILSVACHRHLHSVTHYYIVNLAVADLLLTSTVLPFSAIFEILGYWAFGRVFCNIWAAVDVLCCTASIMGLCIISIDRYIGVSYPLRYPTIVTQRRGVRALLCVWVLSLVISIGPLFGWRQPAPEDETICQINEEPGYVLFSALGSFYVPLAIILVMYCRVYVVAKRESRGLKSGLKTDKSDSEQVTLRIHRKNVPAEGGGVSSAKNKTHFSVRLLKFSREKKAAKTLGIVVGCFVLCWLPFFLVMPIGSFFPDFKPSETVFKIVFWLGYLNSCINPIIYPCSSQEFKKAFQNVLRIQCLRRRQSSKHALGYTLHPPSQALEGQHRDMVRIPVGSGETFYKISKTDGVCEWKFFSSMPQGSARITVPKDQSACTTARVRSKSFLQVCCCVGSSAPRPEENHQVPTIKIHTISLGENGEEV
Outline: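 Brain cortex homogenized in 50 mM Tris-HCl pH 7.2, spun twice at 50,000 g, resuspended in Tris-HCl pH 7.4. 0.4 nM [3H]prazosin final, 10 mg fresh tissue, 30 min at 25 °C. Nonspecific binding with phentolamine. GF/B filtration. Ki by Cheng-Prusoff from six-point triplicate curves.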

[2] = target: 5-hydroxytryptamine receptor 2A (Rattus norvegicus) (UniProt P14842); experiment: Displacement of [3H]ketanserin from Sprague-Dawley rat brain cortex serotonin 5-HT2A receptor at 0.00001 uM after 15 mins by liquid scintillation counting
Sequence of 5-hydroxytryptamine receptor 2A (Rattus norvegicus) (P14842 whole entry): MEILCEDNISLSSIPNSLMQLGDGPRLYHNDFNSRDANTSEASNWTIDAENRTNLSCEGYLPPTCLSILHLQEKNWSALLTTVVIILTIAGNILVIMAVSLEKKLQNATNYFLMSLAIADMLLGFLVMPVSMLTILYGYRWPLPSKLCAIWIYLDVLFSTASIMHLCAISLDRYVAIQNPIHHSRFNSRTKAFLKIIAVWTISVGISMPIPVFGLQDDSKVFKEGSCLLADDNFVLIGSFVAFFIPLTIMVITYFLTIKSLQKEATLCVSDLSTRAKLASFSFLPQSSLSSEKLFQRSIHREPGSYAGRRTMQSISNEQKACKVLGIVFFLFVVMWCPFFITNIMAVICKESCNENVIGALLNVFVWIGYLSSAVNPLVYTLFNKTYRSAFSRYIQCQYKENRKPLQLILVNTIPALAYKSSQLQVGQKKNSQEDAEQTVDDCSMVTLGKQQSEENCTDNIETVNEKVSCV

[3] = target: 5-hydroxytryptamine receptor 2A (Rattus norvegicus) (UniProt P14842); experiment: Displacement of [3H]ketanserin from Sprague-Dawley rat brain cortex serotonin 5-HT2A receptor at 0.0000001 uM after 15 mins by liquid scintillation counting
[4] = target: T2, Adrenergic receptor alpha-2 (Rattus norvegicus, UniProt P22086+P19328+P22909); experiment: Displacement of [3H]yohimbine from rat brain cortex adrenergic alpha2 receptor after 30 mins by liquid scintillation counting
T2 sequence (P22086 whole entry): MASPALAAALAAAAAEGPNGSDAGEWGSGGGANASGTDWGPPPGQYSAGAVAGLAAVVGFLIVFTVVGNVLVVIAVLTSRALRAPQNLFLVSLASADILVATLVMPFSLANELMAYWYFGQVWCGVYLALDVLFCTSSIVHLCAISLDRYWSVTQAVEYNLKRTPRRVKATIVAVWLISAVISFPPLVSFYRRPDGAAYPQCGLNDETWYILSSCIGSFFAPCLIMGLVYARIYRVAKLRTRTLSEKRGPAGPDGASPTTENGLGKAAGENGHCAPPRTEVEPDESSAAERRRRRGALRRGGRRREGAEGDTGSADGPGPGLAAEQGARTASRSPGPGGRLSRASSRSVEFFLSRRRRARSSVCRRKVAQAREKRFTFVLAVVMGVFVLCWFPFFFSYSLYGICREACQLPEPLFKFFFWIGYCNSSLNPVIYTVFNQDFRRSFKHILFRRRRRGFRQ
T2 sequence (P19328 whole entry): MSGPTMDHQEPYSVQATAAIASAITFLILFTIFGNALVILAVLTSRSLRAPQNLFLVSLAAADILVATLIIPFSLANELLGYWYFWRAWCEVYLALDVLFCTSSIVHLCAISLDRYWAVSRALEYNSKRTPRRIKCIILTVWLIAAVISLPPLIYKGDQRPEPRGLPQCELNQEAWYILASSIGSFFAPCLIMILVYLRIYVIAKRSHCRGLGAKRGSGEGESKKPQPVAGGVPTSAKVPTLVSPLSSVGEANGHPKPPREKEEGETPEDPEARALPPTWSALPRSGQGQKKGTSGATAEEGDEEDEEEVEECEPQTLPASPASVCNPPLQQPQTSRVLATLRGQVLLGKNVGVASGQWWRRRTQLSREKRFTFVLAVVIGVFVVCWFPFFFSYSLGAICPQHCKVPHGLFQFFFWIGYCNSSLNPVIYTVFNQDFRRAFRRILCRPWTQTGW
T2 sequence (P22909 whole entry): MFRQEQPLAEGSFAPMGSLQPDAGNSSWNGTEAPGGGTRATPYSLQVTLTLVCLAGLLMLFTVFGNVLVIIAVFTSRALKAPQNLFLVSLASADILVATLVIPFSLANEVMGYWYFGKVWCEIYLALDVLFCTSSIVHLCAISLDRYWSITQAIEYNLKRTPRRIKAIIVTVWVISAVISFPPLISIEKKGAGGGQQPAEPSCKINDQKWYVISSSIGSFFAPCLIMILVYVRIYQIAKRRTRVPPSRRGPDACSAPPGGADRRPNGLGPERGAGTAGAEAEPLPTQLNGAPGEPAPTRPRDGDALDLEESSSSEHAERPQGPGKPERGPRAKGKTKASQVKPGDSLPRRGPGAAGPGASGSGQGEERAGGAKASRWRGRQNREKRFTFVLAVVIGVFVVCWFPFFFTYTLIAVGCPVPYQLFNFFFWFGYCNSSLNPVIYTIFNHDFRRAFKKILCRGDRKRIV
Outline: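 Cortex homogenized in 5 mM Tris-HCl, 5 mM EDTA pH 7.3, spun three times at 50,000 g, resuspended in 50 mM Tris-HCl, 0.5 mM EDTA pH 7.5. [3H]yohimbine 1 nM final, 10 mg fresh tissue, 30 min at 25 °C. Phentolamine defined nonspecific binding. Ki by Cheng-Prusoff.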

[5] = target: 5-hydroxytryptamine receptor 2A (Rattus norvegicus) (UniProt P14842); experiment: Displacement of [3H]ketanserin from Sprague-Dawley rat brain cortex serotonin 5-HT2A receptor at 0.001 uM after 15 mins by liquid scintillation counting

## N#C/N=C(\NCCCN1CCN(c2cccc(Cl)c2)CC1)c1ccccn1
[1]
  Ki: 174 nM
[2]
  inhibition: 68.8%
[3]
  inhibition: 45.3%
[4]
  Ki: 1360 nM
[5]
  inhibition: 95.1%

Reference: ChEMBL document CHEMBL1926621, “New potent 5-HT(2A) receptor ligands containing an N'-cyanopicolinamidine nucleus: Synthesis and in vitro pharmacological evaluation” (Eur J Med Chem, 2012)
